Reference: ChEMBL document CHEMBL4359928, “Scaffold Morphing To Identify Novel DprE1 Inhibitors with Antimycobacterial Activity” (ACS Med Chem Lett, 2019)
In brackets after ≈: the same amount, converted by molar mass.

How the values were obtained:
[1] = tested on: Mycobacterium tuberculosis; assay: Antimycobacterial activity against Mycobacterium tuberculosis H37Rv assessed as reduction in bacterial cell growth by resazurin reduction method; type: functional
[2] = Inhibition of DprE1 in Mycobacterium tuberculosis
[3] = tested on: Mycobacterium tuberculosis; assay: Bactericidal activity against Mycobacterium tuberculosis; type: functional
[4] = tested on: Mycobacterium tuberculosis; assay: Bactericidal activity against Mycobacterium tuberculosis infected in mouse assessed as reduction in colony forming unit at 1 to 2 times of antimycobacterial MIC incubated for 10 days; type: functional
[5] = tested on: Mycobacterium tuberculosis; assay: Bactericidal activity against Mycobacterium tuberculosis infected in human THP1 cells assessed as reduction in colony forming unit at antimycobacterial MIC incubated for 7 days; type: functional
[6] = tested on: Mycolicibacterium smegmatis; assay: Antimycobacterial activity against Mycobacterium smegmatis mc2 155 assessed as reduction in bacterial cell growth by resazurin reduction method; type: functional
[7] = Tmax in mouse at MIC in presence of CYP pan inhibitor 1-aminobenzotriazole; type: ADME; settings: in vivo
[8] = Lipophilicity, logD of compound; type: physicochemical; settings: octanol/water
[9] = Aqueous solubility of DMSO-dried solid compounds; type: physicochemical; settings: buffer
[10] = Protein binding in human plasma assessed as free fraction; type: ADME, cell-free
[11] = Permeability across apical to basolateral side in human Caco2 cells; type: ADME, cell-based; settings: Caco-2, read-out: permeability
[12] = Permeability across basolateral to apical side in human Caco2 cells; type: ADME, cell-based; settings: Caco-2, read-out: permeability
Cytochrome P450 1A2 = Cytochrome P450 1A2 (Homo sapiens, UniProt P05177); assay: Inhibition of CYP1A2 (unknown origin); type: ADME
Sequence of Cytochrome P450 1A2 (P05177 whole entry): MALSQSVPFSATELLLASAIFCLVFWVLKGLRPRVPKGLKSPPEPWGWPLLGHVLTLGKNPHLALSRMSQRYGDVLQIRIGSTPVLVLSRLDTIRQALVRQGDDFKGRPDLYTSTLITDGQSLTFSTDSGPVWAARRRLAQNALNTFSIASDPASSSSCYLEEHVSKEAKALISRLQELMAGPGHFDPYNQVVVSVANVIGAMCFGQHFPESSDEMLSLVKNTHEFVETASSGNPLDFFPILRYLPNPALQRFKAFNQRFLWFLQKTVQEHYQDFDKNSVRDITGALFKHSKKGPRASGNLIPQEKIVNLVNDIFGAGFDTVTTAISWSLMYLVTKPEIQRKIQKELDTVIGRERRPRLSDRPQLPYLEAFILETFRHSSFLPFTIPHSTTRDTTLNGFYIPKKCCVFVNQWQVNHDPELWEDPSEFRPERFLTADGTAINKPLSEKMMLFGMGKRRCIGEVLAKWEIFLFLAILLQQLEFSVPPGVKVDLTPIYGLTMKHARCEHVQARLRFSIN

Cytochrome P450 2C9 = Cytochrome P450 2C9 (Homo sapiens, UniProt P11712); assay: Inhibition of CYP2C9 (unknown origin); type: ADME
Sequence of Cytochrome P450 2C9 (P11712 whole entry): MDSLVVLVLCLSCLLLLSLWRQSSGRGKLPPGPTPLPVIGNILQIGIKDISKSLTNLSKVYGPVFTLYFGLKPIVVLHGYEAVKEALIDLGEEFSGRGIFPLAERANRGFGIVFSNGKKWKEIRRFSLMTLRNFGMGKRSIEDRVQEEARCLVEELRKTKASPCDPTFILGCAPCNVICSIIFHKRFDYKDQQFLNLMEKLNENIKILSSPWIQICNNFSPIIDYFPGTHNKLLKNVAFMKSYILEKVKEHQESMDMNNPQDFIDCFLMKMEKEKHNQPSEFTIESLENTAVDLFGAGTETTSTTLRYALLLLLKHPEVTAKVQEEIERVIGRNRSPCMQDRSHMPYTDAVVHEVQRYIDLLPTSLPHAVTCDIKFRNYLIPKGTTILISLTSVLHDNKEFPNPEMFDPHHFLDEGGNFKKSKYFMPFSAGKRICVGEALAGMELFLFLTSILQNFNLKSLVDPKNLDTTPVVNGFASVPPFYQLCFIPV

Cytochrome P450 2C19 = Cytochrome P450 2C19 (Homo sapiens, UniProt P33261); assay: Inhibition of CYP2C19 (unknown origin); type: ADME
Sequence of Cytochrome P450 2C19 (P33261 whole entry): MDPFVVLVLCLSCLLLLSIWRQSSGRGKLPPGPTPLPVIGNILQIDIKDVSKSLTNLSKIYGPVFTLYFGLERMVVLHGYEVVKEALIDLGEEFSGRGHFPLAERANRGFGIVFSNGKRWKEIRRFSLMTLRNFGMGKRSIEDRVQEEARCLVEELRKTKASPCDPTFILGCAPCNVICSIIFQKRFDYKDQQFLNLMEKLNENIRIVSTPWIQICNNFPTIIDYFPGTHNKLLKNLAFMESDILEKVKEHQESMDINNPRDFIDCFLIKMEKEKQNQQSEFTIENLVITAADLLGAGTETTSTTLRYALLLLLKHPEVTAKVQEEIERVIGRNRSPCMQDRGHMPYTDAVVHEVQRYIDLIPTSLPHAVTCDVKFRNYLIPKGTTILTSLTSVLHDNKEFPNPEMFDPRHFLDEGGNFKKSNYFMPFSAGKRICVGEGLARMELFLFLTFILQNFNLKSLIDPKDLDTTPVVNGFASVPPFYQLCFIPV

Cytochrome P450 2D6 = Cytochrome P450 2D6 (Homo sapiens, UniProt P10635); assay: Inhibition of CYP2D6 (unknown origin); type: ADME
Sequence of Cytochrome P450 2D6 (P10635 whole entry): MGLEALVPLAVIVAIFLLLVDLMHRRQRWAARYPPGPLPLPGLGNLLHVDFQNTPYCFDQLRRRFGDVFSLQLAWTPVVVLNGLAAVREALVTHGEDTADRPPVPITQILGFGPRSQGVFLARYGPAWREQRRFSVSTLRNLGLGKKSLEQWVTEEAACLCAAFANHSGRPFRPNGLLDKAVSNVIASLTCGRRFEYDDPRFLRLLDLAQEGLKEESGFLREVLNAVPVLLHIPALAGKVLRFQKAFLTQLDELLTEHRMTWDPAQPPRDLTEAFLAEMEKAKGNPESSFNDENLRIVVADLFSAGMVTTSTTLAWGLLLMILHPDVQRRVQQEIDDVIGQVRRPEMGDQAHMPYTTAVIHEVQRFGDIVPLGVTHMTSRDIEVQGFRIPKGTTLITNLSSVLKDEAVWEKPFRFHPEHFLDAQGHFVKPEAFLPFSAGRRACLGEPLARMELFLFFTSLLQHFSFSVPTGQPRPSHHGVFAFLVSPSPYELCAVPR

Cytochrome P450 3A4 = Cytochrome P450 3A4 (Homo sapiens, UniProt P08684); assay: Inhibition of CYP3A4 (unknown origin); type: ADME
Sequence of Cytochrome P450 3A4 (P08684 whole entry): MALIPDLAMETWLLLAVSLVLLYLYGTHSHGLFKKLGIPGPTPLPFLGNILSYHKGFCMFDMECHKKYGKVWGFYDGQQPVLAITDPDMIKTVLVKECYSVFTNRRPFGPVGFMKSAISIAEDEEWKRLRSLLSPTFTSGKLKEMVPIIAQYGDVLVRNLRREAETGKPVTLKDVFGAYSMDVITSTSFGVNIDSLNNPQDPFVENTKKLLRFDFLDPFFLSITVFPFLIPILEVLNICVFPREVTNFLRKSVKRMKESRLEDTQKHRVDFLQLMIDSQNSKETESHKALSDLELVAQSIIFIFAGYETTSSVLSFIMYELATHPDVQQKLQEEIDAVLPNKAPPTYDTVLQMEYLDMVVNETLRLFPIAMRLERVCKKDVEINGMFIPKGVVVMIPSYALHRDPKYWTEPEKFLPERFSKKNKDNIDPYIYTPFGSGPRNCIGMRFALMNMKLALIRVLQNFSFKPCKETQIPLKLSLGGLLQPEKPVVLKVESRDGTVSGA

[13] = target: Voltage-gated inwardly rectifying potassium channel KCNH2 (Homo sapiens, UniProt Q12809); assay: Inhibition of human ERG
Sequence of Voltage-gated inwardly rectifying potassium channel KCNH2 (Q12809 whole entry): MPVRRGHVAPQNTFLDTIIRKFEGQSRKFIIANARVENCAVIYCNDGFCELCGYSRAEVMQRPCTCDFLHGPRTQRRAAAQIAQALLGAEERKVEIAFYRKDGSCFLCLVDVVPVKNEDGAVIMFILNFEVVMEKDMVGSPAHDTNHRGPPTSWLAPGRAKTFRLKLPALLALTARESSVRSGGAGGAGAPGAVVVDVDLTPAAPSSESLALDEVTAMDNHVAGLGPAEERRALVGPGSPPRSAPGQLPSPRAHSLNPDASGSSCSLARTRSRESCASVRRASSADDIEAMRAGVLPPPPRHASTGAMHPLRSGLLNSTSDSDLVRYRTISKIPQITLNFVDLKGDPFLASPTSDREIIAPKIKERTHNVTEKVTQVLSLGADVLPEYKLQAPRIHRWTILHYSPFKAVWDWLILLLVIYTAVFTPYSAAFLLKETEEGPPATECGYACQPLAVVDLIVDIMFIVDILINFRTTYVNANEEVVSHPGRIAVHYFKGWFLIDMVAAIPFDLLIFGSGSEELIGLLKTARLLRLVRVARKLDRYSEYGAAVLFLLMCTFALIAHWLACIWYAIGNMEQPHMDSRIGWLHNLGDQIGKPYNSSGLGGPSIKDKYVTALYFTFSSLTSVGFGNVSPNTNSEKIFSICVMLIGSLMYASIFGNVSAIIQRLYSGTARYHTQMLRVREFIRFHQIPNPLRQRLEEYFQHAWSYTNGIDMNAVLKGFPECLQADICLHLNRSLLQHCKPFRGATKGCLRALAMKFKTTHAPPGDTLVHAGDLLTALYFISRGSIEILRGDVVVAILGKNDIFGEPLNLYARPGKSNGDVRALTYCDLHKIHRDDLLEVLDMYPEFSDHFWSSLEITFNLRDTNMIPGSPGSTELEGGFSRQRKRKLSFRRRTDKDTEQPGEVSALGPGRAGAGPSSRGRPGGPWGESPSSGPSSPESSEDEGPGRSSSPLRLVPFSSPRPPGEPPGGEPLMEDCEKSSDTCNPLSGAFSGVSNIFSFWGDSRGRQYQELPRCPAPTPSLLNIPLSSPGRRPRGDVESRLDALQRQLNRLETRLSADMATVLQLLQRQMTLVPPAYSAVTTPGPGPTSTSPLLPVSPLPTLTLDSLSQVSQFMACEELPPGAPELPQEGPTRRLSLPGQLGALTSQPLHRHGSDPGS

[14] = Clearance in rat; type: ADME; settings: in vivo
[15] = Oral bioavailability in rat; type: ADME, organism-based; settings: in vivo
[16] = Cmax in BALB/c mouse infected with Mycobacterium tuberculosis H37Rv at 10 mg/kg, po administered for 4 weeks starting from day 28 post infection; type: ADME, organism-based; set-up: dose 10 mg/kg, route oral; settings: in vivo
How it was run: (§1)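 Male BALB/c mice with chronic TB, aerosol-infected, given 10 or 30 mg/kg orally in multiple doses over a 4-week course that began 28 days post-infection. Plasma concentration–time profiles were taken from infected animals. PK parameters are reported as mean ± SD, n = 3.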

[17] = Tmax in BALB/c mouse infected with Mycobacterium tuberculosis H37Rv at 10 mg/kg, po administered for 4 weeks starting from day 28 post infection; type: ADME, organism-based; settings: in vivo; how it was run: as §1
[18] = AUC (0 to infinity) in BALB/c mouse infected with Mycobacterium tuberculosis H37Rv at 10 mg/kg, po administered for 4 weeks starting from day 28 post infection; type: ADME, organism-based; set-up: dose 10 mg/kg, time infinity, route oral; settings: in vivo; how it was run: as §1
[19] = Half life in BALB/c mouse infected with Mycobacterium tuberculosis H37Rv at 10 mg/kg, po administered for 4 weeks starting from day 28 post infection; type: ADME, organism-based; settings: in vivo; how it was run: as §1
[20] = Cmax in BALB/c mouse infected with Mycobacterium tuberculosis H37Rv at 30 mg/kg, po administered for 4 weeks starting from day 28 post infection; type: ADME, organism-based; set-up: dose 30 mg/kg, route oral; settings: in vivo; how it was run: as §1
[21] = Tmax in BALB/c mouse infected with Mycobacterium tuberculosis H37Rv at 30 mg/kg, po administered for 4 weeks starting from day 28 post infection; type: ADME, organism-based; settings: in vivo; how it was run: as §1
[22] = AUC (0 to infinity) in BALB/c mouse infected with Mycobacterium tuberculosis H37Rv at 30 mg/kg, po administered for 4 weeks starting from day 28 post infection; type: ADME, organism-based; set-up: dose 30 mg/kg, route oral, time infinity; settings: in vivo; how it was run: as §1
[23] = Half life in BALB/c mouse infected with Mycobacterium tuberculosis H37Rv at 30 mg/kg, po administered for 4 weeks starting from day 28 post infection; type: ADME, organism-based; settings: in vivo; how it was run: as §1
[24] = tested on: Mycobacterium tuberculosis; assay: Antimycobacterial activity against Mycobacterium tuberculosis H37Rv infected in BALB/c mouse assessed as reduction in bacterial burden in mouse lung at 30 mg/kg, po administered for 4 weeks starting from day 28 post infection; type: functional
How it was run: (§2)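 Chronic TB model in BALB/c mice infected by the aerosol route. Oral treatment began 28 days post-infection and ran 4 weeks. Bacterial burden was read as log10 CFU in lungs and spleen.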

[25] = tested on: Mycobacterium tuberculosis; assay: Antimycobacterial activity against Mycobacterium tuberculosis H37Rv infected in BALB/c mouse assessed as reduction in bacterial burden in mouse spleen at 30 mg/kg, po administered for 4 weeks starting from day 28 post infection; type: functional; how it was run: as §2
[26] = Toxicity in BALB/c mouse infected with Mycobacterium tuberculosis H37Rv assessed as body weight loss at 10 to 30 mg/kg, po administered for 4 weeks starting from day 28 infection; type: organism-based; settings: in vivo, 672 h
How it was run: (§3)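 Infected BALB/c mice received repeated oral dosing for 4 weeks in the chronic efficacy study. Adverse events were assessed as body weight loss, organ weight loss and gross pathology.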

[27] = Toxicity in BALB/c mouse infected with Mycobacterium tuberculosis H37Rv assessed as organ weight loss at 10 to 30 mg/kg, po administered for 4 weeks starting from day 28 infection; type: organism-based; settings: in vivo, 672 h; how it was run: as §3
[28] = Toxicity in BALB/c mouse infected with Mycobacterium tuberculosis H37Rv assessed as gross pathology at 10 to 30 mg/kg, po administered for 4 weeks starting from day 28 infection; type: organism-based; settings: in vivo, 672 h; how it was run: as §3
Bacillus subtilis = assay: Antibacterial activity against Bacillus subtilis; type: functional
[29] = tested on: Corynebacterium glutamicum; assay: Antibacterial activity against Corynebacterium glutamicum; type: functional
[30] = tested on: Corynebacterium pseudodiphtheriticum; assay: Antibacterial activity against Corynebacterium pseudodiphtheria; type: functional
[31] = tested on: Corynebacterium pseudotuberculosis; assay: Antibacterial activity against Corynebacterium pseudotuberculosis; type: functional
Enterococcus faecalis = assay: Antibacterial activity against Enterococcus faecalis; type: functional
Escherichia coli = assay: Antibacterial activity against Escherichia coli; type: functional
Listeria monocytogenes = assay: Antibacterial activity against Listeria monocytogenes; type: functional
Nocardia farcinica = assay: Antibacterial activity against Nocardia farcinica; type: functional
Proteus vulgaris = assay: Antibacterial activity against Proteus vulgaris; type: functional
Pseudomonas aeruginosa = assay: Antibacterial activity against Pseudomonas aeruginosa; type: functional
Pseudomonas putida = assay: Antibacterial activity against Pseudomonas putida; type: functional
Rhodococcus = assay: Antibacterial activity against Rhodococcus sps; type: functional
Prescottella equi = assay: Antibacterial activity against Rhodococcus equi; type: functional; settings: Rhodococcus (subgen. Prescottella) equi
Staphylococcus aureus = assay: Antibacterial activity against Staphylococcus aureus; type: functional
[32] = Mycobacterium tuberculosis, H37Rv, read-out: MIC

`C[C@H]1COC2(CCN(c3nc(=O)c4cc(C(F)(F)F)cc([N+](=O)[O-])c4s3)CC2)O1` [BTZ-043] gave an MIC [1, 32] of 0.003 to 0.006 µM (≈ 0.00129 to 0.00259 µg/mL).
In the case of `COc1ncnc(Cn2cnc3c(C(=O)NCCF)cccc32)c1C`, the MIC [1, 32] is reported as 1.56 to 3.12 µM (≈ 0.536 to 1.07 µg/mL), the IC50 [2] is reported as 0.034 µM and the MBC [3] is reported as 1.56 µM (≈ 0.536 µg/mL). For the same compound, the Activity [4] was greater than 3 log10CFU, the Activity [5] was 1 log10CFU and the MIC [6] was 0.78 to 1.56 µM (≈ 0.268 to 0.536 µg/mL). For the same compound, the Tmax [7] was 6 to 10 h, the logD [8] was 1.9 and the solubility [9] was 152 µM (≈ 52.2 µg/mL). For the same compound, the fraction unbound [10] was 0.32, the Papp A→B [11] was 37 ×10⁻⁶ cm/s and the Papp B→A [12] was 14 ×10⁻⁶ cm/s. It also gave an IC50 (Cytochrome P450 1A2) greater than 50 µM, an IC50 (Cytochrome P450 2C9) greater than 50 µM and an IC50 (Cytochrome P450 2C19) greater than 50 µM. For the same compound, the IC50 (Cytochrome P450 2D6) was greater than 50 µM, the IC50 (Cytochrome P450 3A4) was greater than 50 µM and the IC50 [13] was greater than 33 µM. The clearance [14] was 48 mL/min/kg, the bioavailability [15] was 114% and the Cmax [16] was 5.1 µM. For the same compound, the Tmax [17] was 2 h, the AUC(0-inf) [18] was 13.5 µM·h and the half-life [19] was 4.5 h. It also gave a Cmax [20] of 18.3 µM, a Tmax [21] of 3 h and an AUC(0-inf) [22] of 78.6 µM·h. It also gave a half-life [23] of 5.9 h, an Activity [24] of 1.5 log10CFU and an Activity [25] of 1 log10CFU. The Activity [26] was “Non-Toxic”, the Activity [27] was “Non-Toxic” and the Activity [28] was “Non-Toxic”. For the same compound, the MIC (Bacillus subtilis) was greater than 200 µM, the MIC [29] was greater than 200 µM and the MIC [30] was greater than 200 µM. The MIC [31] was greater than 200 µM, the MIC (Enterococcus faecalis) was greater than 200 µM and the MIC (Escherichia coli) was greater than 200 µM. For the same compound, the MIC (Listeria monocytogenes) was greater than 200 µM, the MIC (Nocardia farcinica) was greater than 200 µM and the MIC (Proteus vulgaris) was greater than 200 µM. The MIC (Pseudomonas aeruginosa) was greater than 200 µM, the MIC (Pseudomonas putida) was greater than 200 µM and the MIC (Rhodococcus) was greater than 200 µM. The MIC (Prescottella equi) was greater than 200 µM and the MIC (Staphylococcus aureus) was greater than 200 µM.
`COc1ncnc(Cn2cnc3c(C(=O)NCCF)cc(C)cc32)c1C` gave an MIC [1, 32] of 0.78 µM (≈ 0.279 µg/mL) and an IC50 [2] of 0.008 µM.
Compound `Cc1cc(C(=O)NCCF)c2ncn(Cc3ncnc(OC(F)F)c3C)c2c1` has an MIC [1, 32] of less than 0.39 µM and an IC50 [2] of 0.016 µM.
With `CO[C@H]1/C=C/O[C@@]2(C)Oc3c(C)c(O)c4c(O)c(c(/C=N/N5CCN(C)CC5)c(O)c4c3C2=O)NC(=O)/C(C)=C\C=C\[C@H](C)[C@H](O)[C@@H](C)[C@@H](O)[C@@H](C)[C@H](OC(C)=O)[C@@H]1C` [RIFAMPIN] the MIC [1, 32] was 0.01 µM (≈ 0.00823 µg/mL).
For `COc1ncnc(Cn2cc(C(=O)NCCO)c3ncc(C)cc32)c1C` [TBA-7371], the MIC [1] was 0.78 µM (≈ 0.277 µg/mL), the MBC [3] was 1.56 µM (≈ 0.554 µg/mL) and the clearance [14] was 27 mL/min/kg.
In the case of `NNC(=O)c1ccncc1` [ISONIAZID], the MIC [1, 32] is reported as 0.44 µM (≈ 0.0603 µg/mL).
